For 4 molecules, residual activity and inhibition results are on record in ChEMBL document CHEMBL5705888, “Substrate specificity and inhibitors of LRRK2, a protein kinase mutated in Parkinson's disease” (Biochem J, 2009).

Experiment [1] concerns the target RAC-alpha serine/threonine-protein kinase (Homo sapiens) (UniProt P31749). In words: Inhibition of PKBalpha (unknown origin) at 10 uM incubated for 30 mins in presence of [gamma-33P]ATP by multidrop micro reagent based assay relative to control; values are per cent of control.
Experiment [2] concerns the target Proto-oncogene tyrosine-protein kinase Src (Homo sapiens) (UniProt P12931). The experiment is described as follows: Inhibition of Src (unknown origin) at 10 uM incubated for 30 mins in presence of [gamma-33P]ATP by multidrop micro reagent based assay relative to control; values are per cent of control.
Experiment [3] addresses T1, NUAK family SNF1-like kinase 1 (Homo sapiens) (UniProt O60285).
T1 sequence (whole entry): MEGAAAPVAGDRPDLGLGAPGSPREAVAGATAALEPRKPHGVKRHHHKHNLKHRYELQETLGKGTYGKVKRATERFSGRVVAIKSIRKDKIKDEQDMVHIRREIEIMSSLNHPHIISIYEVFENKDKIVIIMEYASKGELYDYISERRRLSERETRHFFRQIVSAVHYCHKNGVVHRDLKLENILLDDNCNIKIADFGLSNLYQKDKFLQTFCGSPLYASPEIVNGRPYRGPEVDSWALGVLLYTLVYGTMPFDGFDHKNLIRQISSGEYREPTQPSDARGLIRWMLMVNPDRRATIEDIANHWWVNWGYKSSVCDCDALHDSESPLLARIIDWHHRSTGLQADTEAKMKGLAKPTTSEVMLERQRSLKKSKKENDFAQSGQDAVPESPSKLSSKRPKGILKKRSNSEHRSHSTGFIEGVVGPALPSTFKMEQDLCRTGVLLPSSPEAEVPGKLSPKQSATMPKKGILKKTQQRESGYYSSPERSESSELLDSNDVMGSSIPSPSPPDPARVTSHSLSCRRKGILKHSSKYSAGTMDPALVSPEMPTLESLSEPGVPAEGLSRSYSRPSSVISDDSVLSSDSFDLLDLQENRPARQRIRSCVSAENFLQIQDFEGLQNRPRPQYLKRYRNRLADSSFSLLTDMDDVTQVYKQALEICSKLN
In words: Inhibition of NUAK1 (unknown origin) at 1 uM incubated for 30 mins in presence of [gamma-33P]ATP by multidrop micro reagent based assay relative to control. A digest of the protocol: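 Single-concentration screen across a panel of 85 protein kinases. Activity is expressed as a percentage of control incubations run without inhibitor.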

For experiment [4], the target named is T2, Ephrin type-B receptor 3 (Homo sapiens) (UniProt P54753).
T2 sequence (whole entry): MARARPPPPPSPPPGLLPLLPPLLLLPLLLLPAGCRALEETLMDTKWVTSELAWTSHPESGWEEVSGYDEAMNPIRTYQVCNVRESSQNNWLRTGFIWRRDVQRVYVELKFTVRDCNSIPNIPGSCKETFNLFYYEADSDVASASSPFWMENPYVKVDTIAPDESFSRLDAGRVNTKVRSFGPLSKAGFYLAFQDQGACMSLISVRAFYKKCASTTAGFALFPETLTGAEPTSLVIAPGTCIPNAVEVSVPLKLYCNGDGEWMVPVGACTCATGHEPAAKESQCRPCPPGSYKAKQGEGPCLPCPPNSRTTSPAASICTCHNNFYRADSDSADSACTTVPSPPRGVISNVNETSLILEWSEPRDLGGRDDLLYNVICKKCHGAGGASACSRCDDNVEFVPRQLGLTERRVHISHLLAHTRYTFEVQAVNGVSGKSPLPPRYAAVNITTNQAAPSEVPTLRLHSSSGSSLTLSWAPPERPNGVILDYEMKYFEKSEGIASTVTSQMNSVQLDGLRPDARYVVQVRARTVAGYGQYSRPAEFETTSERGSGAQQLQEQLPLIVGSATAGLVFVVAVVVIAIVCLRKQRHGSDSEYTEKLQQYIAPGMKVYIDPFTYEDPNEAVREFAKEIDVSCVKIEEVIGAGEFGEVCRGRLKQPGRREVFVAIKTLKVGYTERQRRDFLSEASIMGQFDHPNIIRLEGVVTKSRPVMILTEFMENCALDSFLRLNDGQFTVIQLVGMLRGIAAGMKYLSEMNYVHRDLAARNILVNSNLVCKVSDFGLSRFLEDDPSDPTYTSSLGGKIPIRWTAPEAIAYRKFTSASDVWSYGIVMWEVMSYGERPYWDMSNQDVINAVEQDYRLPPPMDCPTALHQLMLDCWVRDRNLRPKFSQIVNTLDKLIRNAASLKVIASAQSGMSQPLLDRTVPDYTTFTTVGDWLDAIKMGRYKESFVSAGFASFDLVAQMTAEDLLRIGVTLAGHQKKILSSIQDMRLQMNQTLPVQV
The experiment is described as follows: Inhibition of EPH-B3 (unknown origin) at 1 uM incubated for 30 mins in presence of [gamma-33P]ATP by multidrop micro reagent based assay relative to control.

The target of experiment [5] is T3, Serine/threonine-protein kinase Nek2 (Homo sapiens) (UniProt P51955).
T3 sequence (whole entry): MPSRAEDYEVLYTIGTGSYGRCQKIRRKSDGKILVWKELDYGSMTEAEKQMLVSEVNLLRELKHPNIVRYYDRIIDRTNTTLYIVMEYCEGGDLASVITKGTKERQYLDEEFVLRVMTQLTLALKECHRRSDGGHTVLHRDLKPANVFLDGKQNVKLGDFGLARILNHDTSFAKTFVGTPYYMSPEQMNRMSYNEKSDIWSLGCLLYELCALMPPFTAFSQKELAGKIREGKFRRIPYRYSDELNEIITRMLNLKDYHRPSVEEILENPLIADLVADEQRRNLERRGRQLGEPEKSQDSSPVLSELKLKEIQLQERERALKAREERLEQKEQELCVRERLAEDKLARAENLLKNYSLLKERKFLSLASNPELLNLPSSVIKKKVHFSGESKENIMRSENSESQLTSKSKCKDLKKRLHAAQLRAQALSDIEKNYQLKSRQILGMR
In words: Inhibition of NEK2a (unknown origin) at 1 uM incubated for 30 mins in presence of [gamma-33P]ATP by multidrop micro reagent based assay relative to control; values are per cent of control.

Chain of Proto-oncogene tyrosine-protein kinase Src (Homo sapiens) (P12931 2-536 limits assumed): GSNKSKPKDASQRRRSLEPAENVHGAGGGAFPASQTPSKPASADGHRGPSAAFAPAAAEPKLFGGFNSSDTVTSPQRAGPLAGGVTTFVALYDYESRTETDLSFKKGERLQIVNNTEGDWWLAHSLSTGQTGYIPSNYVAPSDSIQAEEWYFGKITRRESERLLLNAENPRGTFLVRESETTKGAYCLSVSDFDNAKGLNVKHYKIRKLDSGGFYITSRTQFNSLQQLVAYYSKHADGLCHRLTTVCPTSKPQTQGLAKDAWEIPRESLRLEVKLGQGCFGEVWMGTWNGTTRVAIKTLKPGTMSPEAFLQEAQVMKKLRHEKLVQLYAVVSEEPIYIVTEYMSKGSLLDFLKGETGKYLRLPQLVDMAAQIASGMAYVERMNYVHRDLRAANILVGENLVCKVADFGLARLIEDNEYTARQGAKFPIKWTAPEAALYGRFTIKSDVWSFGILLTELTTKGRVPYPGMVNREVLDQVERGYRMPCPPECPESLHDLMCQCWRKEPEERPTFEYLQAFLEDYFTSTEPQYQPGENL
Chain of RAC-alpha serine/threonine-protein kinase (Homo sapiens) (P31749 whole entry): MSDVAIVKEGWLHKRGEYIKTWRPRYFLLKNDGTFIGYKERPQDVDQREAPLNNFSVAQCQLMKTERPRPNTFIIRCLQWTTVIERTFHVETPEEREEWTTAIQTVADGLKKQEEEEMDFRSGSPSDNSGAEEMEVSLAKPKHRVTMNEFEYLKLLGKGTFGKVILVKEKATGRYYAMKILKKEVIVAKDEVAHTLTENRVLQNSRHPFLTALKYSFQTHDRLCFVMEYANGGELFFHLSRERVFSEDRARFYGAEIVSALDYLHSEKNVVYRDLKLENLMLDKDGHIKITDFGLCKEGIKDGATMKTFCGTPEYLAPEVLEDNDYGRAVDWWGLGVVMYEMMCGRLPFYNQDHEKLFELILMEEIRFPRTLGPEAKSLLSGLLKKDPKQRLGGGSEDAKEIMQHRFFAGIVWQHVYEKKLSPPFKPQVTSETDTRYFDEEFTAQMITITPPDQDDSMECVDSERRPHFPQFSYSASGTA

As a reminder, the residual activity is the signal under treatment as a percentage of the control signal. For the molecule `C[C@@H](N)[C@H]1CC[C@H](C(=O)Nc2ccncc2)CC1`, the residual activity in experiment [1] was 56%; in experiment [2] it was 90%.

As usually defined, the inhibition is the percentage by which the read-out fell short of the control. Consider `Cc1cncc2cccc(S(=O)(=O)N3CCCNC[C@@H]3C)c12`, for which the results for the inhibition in experiment [3] and in experiment [4] were 51% and 69%, respectively. For the same molecule, in experiment [5], the residual activity amounted to 99%.

As to `O=S(=O)(c1cccc2cnccc12)N1CCCNCC1` [FASUDIL], the residual activity was 27% in experiment [1] and 120% in experiment [2].

Consider `CC1=C(C(=O)Nc2cc3cn[nH]c3cc2F)C(c2ccc(C(F)(F)F)cc2)CC(=O)N1` (stereo not given), for which the inhibition in experiment [3] came to 51%; in experiment [4], 87%. Further, the residual activity in experiment [5] turned out to be 106%.
